Test results published in ChEMBL document CHEMBL4819107, “Substituted N-(4-amino-2-chlorophenyl)-5-chloro-2-hydroxybenzamide analogues potently inhibit respiratory syncytial virus (RSV) replication and RSV infection-associated inflammatory responses” (Bioorg Med Chem, 2021).
The source made the active and inactive calls. The calls are words filed in the database; no cut-off is given here.

Legend:
[1] = system: Respiratory syncytial virus; assay: Antiviral activity against RSV infected in human A549 cells assessed as reduction in viral titer at 10 uM incubated for 15 hrs by immunostaining analysis; assay type: functional
Summary of the method: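 RSV long strain (propagated in HEp-2, sucrose-gradient purified) infected A549 cells at MOI 1 for 2 h. Inoculum removed, then compound at 10 μM for 15 h. Progeny virus titred by immunostaining in HEp-2 cells with biotin-conjugated goat anti-RSV antibody. Log reduction = log10 mean titer of vehicle-treated cells minus log10 mean titer with compound.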

A549 [2] = assay: Antiinflammatory activity against in human A549 cells transfected with PRDIII-I-Luc and IRF-3-Luc assessed as reduction in RSV-induced IRF3 activation at 10 uM incubated for 15 hrs by luciferase reporter gene assay; assay type: functional, cell-based
Summary of the method: (§1)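 A549 cells transfected in triplicate with luciferase plasmids, either NF-κB-Luc or IRF-3-site reporters. At 20 h post-transfection, infected with RSV (MOI 1). Virus removed at 2 h, then 10 μM compound added for 15 h. Cells then harvested and lysed for luciferase activity.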

A549 [3] = assay: Antiinflammatory activity against in human A549 cells transfected with NF-kappaB-Luc assessed as reduction in RSV-induced NF-kappaB activation at 10 uM incubated for 15 hrs by luciferase reporter gene assay; assay type: functional, cell-based; summary of the method: as §1
A549 [4] = assay: Antiinflammatory activity against in human A549 cells assessed as reduction in RSV-induced IRF3 mRNA expression at 10 uM incubated for 4 hrs by qRT-PCR analysis; assay type: functional, cell-based
A549 [5] = assay: Antiinflammatory activity against in human A549 cells assessed as reduction in RSV-induced NF-kappaB mRNA expression at 10 uM incubated for 4 hrs by qRT-PCR analysis; assay type: functional, cell-based
SAEC [6] = assay: Antiinflammatory activity against in human SAEC cells assessed as reduction in RSV-induced MIP-1beta production at 10 uM incubated for 4 hrs by immunoassay; assay type: functional, cell-based
Summary of the method: (§2)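 Primary small airway epithelial cells infected with RSV long strain at MOI 5. Virus removed at 2 h, then 10 μM compound added. Supernatant collected 4 h post-treatment. Cytokines/chemokines quantified with a multiplex human profiling bead kit (Bio-Plex).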

SAEC [7] = assay: Antiinflammatory activity against in human SAEC cells assessed as reduction in RSV-induced IL-6 production at 10 uM incubated for 4 hrs by immunoassay; assay type: functional, cell-based; summary of the method: as §2
SAEC [8] = assay: Antiinflammatory activity against in human SAEC cells assessed as reduction in RSV-induced TNF-alpha production at 10 uM incubated for 4 hrs by immunoassay; assay type: functional, cell-based; summary of the method: as §2
[9] = system: Respiratory syncytial virus; assay: Antiviral activity against RSV infected in human A549 cells assessed as reduction in viral titer at 2.5 uM incubated for 15 hrs by immunostaining analysis; assay type: functional
Summary of the method: (§3)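 Dose-response: A549 cells infected with RSV long strain at MOI 1, then treated with a range of compound concentrations for 15 h. Total virus harvested and titred by immunostaining in HEp-2 cells with biotin-conjugated goat anti-RSV antibody. Reduction expressed as log decrease in titer relative to vehicle (DMSO) control.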

[10] = system: Respiratory syncytial virus; assay: Antiviral activity against RSV infected in human A549 cells assessed as reduction in viral RNA at 10 uM measured upto 24 hrs by qRT-PCR analysis; assay type: functional, organism-based; conditions: time hrs <=24
Summary of the method: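 A549 cells infected with RSV (MOI 1), then given 10 μM compound. RSV genome copies in cells quantified by RT-qPCR at 6, 15 and 24 h post-treatment. A fusion inhibitor served as a reference control.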

[11] = system: Respiratory syncytial virus; assay: Antiviral activity against RSV infected in human A549 cells assessed as reduction in viral phosphoprotein at 10 uM incubated for 15 hrs by Western blot analysis; assay type: functional, organism-based
Summary of the method: (§4)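 A549 cells infected with RSV (MOI 1) and treated with 10 μM compound for 15 h. Viral proteins detected by western blot of lysates using anti-RSV or anti-F antibodies, with β-actin as loading control. Membranes blocked in 5% milk in TBS-Tween 20.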

[12] = system: Respiratory syncytial virus; assay: Antiviral activity against RSV infected in human A549 cells assessed as reduction in viral matrix protein at 10 uM incubated for 15 hrs by Western blot analysis; assay type: functional, organism-based; summary of the method: as §4
[13] = system: Respiratory syncytial virus; assay: Antiviral activity against RSV infected in human A549 cells assessed as reduction in viral N protein at 10 uM incubated for 15 hrs by Western blot analysis; assay type: functional, organism-based; summary of the method: as §4
[14] = target: T1, Nuclear factor NF-kappa-B complex (Homo sapiens) (UniProt Q00653+P19838+Q04206); assay: Inhibition of NF-kappaB in human A549 cells assessed as reduction in p65 Ser536 phosphorylation at 10 uM measured after 4 hrs by Western blot analysis; assay type: cell-based
Summary of the method: (§5)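 A549 cells infected or mock-infected with RSV (MOI 5), then treated with 10 μM compound for 4 h. Nuclear extracts (or total lysates) prepared, resolved by SDS-PAGE, transferred to PVDF, and probed by western blot. β-actin as loading control.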

[15] = target: T1, Nuclear factor NF-kappa-B complex (Homo sapiens); assay: Inhibition of NF-kappaB in human A549 cells assessed as reduction in p65 nuclear translocation at 10 uM measured after 4 hrs by Western blot analysis; assay type: cell-based; summary of the method: as §5
[16] = target: T1, Nuclear factor NF-kappa-B complex (Homo sapiens); assay: Inhibition of NF-kappaB in human A549 cells assessed as reduction in p65 Ser276 phosphorylation at 10 uM measured after 4 hrs by Western blot analysis; assay type: cell-based; summary of the method: as §5
[17] = target: T1, Nuclear factor NF-kappa-B complex (Homo sapiens); assay: Inhibition of NF-kappaB in human A549 cells assessed as reduction in p65 Ser536 phosphorylation at 10 uM measured after 15 hrs by Western blot analysis; assay type: cell-based
Summary of the method: (§6)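 A549 cells infected or mock-infected with RSV (MOI 1), then treated with 10 μM compound for 15 h. Nuclear extracts prepared and analysed by western blot after SDS-PAGE and PVDF transfer. β-actin as loading control.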

[18] = target: T1, Nuclear factor NF-kappa-B complex (Homo sapiens); assay: Inhibition of NF-kappaB in human A549 cells assessed as reduction in p65 nuclear translocation at 10 uM measured after 15 hrs by Western blot analysis; assay type: cell-based; summary of the method: as §6
[19] = target: T1, Nuclear factor NF-kappa-B complex (Homo sapiens); assay: Inhibition of NF-kappaB in human A549 cells assessed as reduction in p65 Ser276 phosphorylation at 10 uM measured after 15 hrs by Western blot analysis; assay type: cell-based; summary of the method: as §6
[20] = target: T2, Interferon regulatory factor 3 (Homo sapiens) (UniProt Q14653); assay: Inhibition of poly I:C-induced IRF3 (unknown origin) transfected in human HEK293 cells co-transfected with IRF3-Luc gene incubated for 4 hrs by luciferase reporter gene; assay type: cell-based
T2 sequence (whole entry): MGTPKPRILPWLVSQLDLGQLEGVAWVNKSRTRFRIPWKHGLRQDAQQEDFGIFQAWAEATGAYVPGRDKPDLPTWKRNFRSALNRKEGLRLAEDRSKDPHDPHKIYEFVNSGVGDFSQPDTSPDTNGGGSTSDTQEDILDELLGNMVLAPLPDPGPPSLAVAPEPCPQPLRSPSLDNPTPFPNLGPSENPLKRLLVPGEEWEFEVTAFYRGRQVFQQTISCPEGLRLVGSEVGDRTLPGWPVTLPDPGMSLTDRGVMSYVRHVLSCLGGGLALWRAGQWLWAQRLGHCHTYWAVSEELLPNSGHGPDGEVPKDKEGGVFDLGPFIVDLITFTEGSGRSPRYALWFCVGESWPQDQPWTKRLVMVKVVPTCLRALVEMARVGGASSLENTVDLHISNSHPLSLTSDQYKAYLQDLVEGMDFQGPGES
Summary of the method: (§7)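 HEK-293 cells transiently transfected with IRF-3 or NF-κB luciferase reporter. At 15 h post-transfection, cells transfected with Poly I:C in the presence of compound. Luciferase activity then measured.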

[21] = target: T1, Nuclear factor NF-kappa-B complex (Homo sapiens); assay: Inhibition of TNF-alpha-induced NF-kappaB (unknown origin) transfected in human HEK293 cells co-transfected with NF-kappaB-Luc gene incubated for 4 hrs by luciferase reporter gene; assay type: cell-based
Summary of the method: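 HEK-293 cells transiently transfected with NF-κB luciferase reporter. At 15 h post-transfection, stimulated with 10 ng/ml TNF-α in the presence of compound. Luciferase activity then measured.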

A549 [22] = assay: Cytotoxicity against human A549 cells assessed as reduction in cell viability incubated for 15 hrs by trypan blue assay; conditions: a549, 15 h
[23] = target: Interferon regulatory factor 3 (Homo sapiens) (UniProt Q14653); assay: Inhibition of IRF3 in RSV-infected human A549 cells assessed as reduction in IRF3 nuclear translocation at 10 uM measured upto 15 hrs by Western blot analysis; conditions: time hrs <=15
[24] = target: Interferon regulatory factor 3 (Homo sapiens) (UniProt Q14653); assay: Inhibition of IRF3 in RSV-infected human A549 cells assessed as reduction in IRF3 Ser396 phosphorylation at 10 uM measured upto 15 hrs by Western blot analysis; conditions: time hrs <=15
[25] = system: Respiratory syncytial virus; assay: Antiviral activity against RSV infected in human A549 cells assessed as reduction in viral titer at 7.5 uM incubated for 15 hrs by immunostaining analysis; assay type: functional; summary of the method: as §3
[26] = target: T1, Nuclear factor NF-kappa-B complex (Homo sapiens); assay: Inhibition of poly I:C-induced NF-kappaB (unknown origin) transfected in human HEK293 cells co-transfected with NF-kappaB-Luc gene incubated for 4 hrs by luciferase reporter gene; assay type: cell-based; summary of the method: as §7
A549 [27] = assay: Cytotoxicity against human A549 cells assessed as cell death at 10 uM incubated for 15 hrs by LDH assay; assay type: cell-based; conditions: a549, 15 h
Summary of the method: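 A549 cells seeded at 1.5 × 10^4 cells/well. After 24 h, medium replaced with medium containing 10 μM compound and 2% FBS. At 15 h, cell damage read by luminescent LDH release assay. DMSO vehicle control; three biological replicates.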

T1 sequence (P19838 whole entry, looked up): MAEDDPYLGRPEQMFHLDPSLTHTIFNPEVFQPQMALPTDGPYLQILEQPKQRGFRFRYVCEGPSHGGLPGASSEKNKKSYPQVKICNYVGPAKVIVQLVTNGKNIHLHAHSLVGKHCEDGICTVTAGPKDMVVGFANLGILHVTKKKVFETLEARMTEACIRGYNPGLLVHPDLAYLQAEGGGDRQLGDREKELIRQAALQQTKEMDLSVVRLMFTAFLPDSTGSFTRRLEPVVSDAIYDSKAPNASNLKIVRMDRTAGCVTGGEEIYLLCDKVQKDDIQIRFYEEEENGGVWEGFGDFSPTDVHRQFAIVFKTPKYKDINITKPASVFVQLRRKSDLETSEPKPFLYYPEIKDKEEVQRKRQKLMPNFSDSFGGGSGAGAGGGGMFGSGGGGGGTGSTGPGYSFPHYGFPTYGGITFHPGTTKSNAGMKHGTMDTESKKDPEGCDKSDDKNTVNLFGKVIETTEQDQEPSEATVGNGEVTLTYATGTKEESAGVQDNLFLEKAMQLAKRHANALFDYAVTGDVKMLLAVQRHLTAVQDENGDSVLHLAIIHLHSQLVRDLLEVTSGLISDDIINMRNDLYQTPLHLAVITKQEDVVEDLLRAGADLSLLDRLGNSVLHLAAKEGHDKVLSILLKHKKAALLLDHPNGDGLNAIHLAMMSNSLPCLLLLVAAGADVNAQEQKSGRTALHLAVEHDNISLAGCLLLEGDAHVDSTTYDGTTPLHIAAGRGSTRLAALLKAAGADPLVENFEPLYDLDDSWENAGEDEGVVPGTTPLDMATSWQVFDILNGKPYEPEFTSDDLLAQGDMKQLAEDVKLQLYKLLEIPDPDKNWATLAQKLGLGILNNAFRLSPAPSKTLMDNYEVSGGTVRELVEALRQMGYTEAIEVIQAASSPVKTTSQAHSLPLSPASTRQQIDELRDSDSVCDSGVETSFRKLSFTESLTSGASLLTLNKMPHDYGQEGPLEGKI
T1 sequence (Q00653 whole entry, looked up): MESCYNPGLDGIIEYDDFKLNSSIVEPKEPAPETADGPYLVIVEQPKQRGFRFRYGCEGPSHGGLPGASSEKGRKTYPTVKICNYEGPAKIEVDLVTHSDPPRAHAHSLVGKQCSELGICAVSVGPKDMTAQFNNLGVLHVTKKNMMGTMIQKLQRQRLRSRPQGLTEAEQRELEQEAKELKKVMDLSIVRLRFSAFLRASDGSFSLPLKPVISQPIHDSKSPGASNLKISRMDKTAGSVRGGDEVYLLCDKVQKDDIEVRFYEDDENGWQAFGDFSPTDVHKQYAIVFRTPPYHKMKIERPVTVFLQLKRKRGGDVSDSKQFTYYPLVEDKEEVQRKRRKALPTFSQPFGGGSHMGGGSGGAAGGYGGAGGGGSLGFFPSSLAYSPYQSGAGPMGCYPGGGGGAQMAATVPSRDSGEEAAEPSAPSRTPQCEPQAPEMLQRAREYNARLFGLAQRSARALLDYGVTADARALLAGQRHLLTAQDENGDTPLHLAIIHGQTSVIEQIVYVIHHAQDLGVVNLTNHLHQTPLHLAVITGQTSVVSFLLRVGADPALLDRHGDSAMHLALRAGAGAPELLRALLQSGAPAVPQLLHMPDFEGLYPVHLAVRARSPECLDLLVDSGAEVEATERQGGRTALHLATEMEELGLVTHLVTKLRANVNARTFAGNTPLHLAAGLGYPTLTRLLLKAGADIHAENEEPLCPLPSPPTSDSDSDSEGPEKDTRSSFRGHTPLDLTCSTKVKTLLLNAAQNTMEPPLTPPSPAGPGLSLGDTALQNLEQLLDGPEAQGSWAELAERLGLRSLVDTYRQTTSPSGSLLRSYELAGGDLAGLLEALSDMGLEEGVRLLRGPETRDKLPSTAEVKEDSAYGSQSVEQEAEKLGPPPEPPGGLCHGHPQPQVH
T1 sequence (Q04206 whole entry, looked up): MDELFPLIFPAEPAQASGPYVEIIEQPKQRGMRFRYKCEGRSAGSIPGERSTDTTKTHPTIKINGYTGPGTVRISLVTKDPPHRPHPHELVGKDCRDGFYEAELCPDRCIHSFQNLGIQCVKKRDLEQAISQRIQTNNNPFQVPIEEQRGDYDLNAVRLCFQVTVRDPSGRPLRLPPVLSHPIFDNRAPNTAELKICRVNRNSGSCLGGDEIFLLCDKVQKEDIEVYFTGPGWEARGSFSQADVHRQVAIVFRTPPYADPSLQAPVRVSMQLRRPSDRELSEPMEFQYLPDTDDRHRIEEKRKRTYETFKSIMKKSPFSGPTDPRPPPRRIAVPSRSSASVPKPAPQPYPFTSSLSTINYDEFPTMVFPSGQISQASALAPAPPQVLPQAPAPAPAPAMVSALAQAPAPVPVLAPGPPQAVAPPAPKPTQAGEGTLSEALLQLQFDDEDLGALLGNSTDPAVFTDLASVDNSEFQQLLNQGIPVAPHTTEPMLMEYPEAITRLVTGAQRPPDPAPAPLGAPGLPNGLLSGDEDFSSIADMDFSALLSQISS

`CC1(Nc2ccc(NC(=O)c3cc(Cl)ccc3O)c(Cl)c2)CCCCC1` was tested, and the “log(activity)” value [1] was 1.82, the inhibition (A549 [2]) was “Active” and the inhibition (A549 [3]) was “inactive”. For the same compound, the inhibition (A549 [4]) was “Active”, the inhibition (A549 [5]) was “Active” and the inhibition (SAEC [6]) was “Active”. For the same compound, the inhibition (SAEC [7]) was “Active”, the inhibition (SAEC [8]) was “Active” and the “log(activity)” value [9] was 1.57. The inhibition [10] was “Active”, the inhibition [11] was “Active” and the inhibition [12] was “Active”. The inhibition [13] was “Active”, the inhibition [14] was “Active” and the inhibition [15] was “Active”. For the same compound, the inhibition [16] was “inactive”, the inhibition [17] was “Active” and the inhibition [18] was “Active”. The inhibition [19] was “inactive”, the inhibition [20] was “Active” and the inhibition [21] was “inactive”. The CC50 (A549 [22]) was 86.5 µM, the inhibition [23] was “Active” and the inhibition [24] was “Active”.
For `O=C(Nc1ccc(NCc2ccco2)cc1Cl)c1cc(Cl)ccc1O`, the “log(activity)” value [1] was 2.13, the inhibition (A549 [2]) was “Active” and the inhibition (A549 [3]) was “Active”. For the same compound, the inhibition (A549 [4]) was “Active”, the inhibition (A549 [5]) was “Active” and the “log(activity)” value [25] was 1.22. The inhibition [10] was “Active”, the inhibition [11] was “Active” and the inhibition [12] was “Active”. The inhibition [13] was “Active”, the inhibition [14] was “Active” and the inhibition [15] was “Active”. For the same compound, the inhibition [16] was “inactive”, the inhibition [17] was “Active” and the inhibition [18] was “Active”. For the same compound, the inhibition [19] was “Active”, the inhibition [20] was “Active” and the inhibition [26] was “Active”. The CC50 (A549 [22]) was 76.3 µM, the inhibition [23] was “Active” and the inhibition [24] was “Active”.
For `O=C(Nc1ccc([N+](=O)[O-])cc1Cl)c1cc(Cl)ccc1O` [NICLOSAMIDE], the “log(activity)” value [1] was 1.47 and the Activity (A549 [27]) was 24%.
